Molecules are shown by their SMILES.

Test [1] has as its target Estrogen receptor beta (Homo sapiens) (UniProt Q92731). As to the kind of experiment: Relative binding affinity to ERbeta by radiometric binding assay relative to estradiol. The method in brief:
(§1)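 RBA values for the PAMAM-dendrimer conjugate are calculated from the concentration of attached ligand rather than that of the conjugate.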

Test [2] deals with T1, Estrogen receptor (Homo sapiens) (UniProt P03372).
T1 sequence (whole entry): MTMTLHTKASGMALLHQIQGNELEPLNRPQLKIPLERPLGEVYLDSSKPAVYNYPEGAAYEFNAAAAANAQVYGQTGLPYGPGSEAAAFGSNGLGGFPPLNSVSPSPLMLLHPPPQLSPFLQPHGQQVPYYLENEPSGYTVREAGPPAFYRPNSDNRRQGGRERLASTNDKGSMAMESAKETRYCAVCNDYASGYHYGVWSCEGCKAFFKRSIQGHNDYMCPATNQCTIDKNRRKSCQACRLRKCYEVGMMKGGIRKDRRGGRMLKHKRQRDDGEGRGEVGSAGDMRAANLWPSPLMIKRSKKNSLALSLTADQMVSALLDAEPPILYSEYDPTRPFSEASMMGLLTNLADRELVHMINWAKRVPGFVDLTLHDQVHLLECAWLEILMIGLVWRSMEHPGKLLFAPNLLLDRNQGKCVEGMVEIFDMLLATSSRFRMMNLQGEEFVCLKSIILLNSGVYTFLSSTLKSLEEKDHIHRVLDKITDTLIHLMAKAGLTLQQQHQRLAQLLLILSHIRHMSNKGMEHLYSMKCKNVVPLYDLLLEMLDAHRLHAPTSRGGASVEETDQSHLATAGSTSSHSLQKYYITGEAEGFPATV
As to the kind of experiment: Relative binding affinity to ERalpha by radiometric binding assay relative to estradiol. Summed up: as §1

Chain of Estrogen receptor beta (Homo sapiens) (Q92731 whole entry): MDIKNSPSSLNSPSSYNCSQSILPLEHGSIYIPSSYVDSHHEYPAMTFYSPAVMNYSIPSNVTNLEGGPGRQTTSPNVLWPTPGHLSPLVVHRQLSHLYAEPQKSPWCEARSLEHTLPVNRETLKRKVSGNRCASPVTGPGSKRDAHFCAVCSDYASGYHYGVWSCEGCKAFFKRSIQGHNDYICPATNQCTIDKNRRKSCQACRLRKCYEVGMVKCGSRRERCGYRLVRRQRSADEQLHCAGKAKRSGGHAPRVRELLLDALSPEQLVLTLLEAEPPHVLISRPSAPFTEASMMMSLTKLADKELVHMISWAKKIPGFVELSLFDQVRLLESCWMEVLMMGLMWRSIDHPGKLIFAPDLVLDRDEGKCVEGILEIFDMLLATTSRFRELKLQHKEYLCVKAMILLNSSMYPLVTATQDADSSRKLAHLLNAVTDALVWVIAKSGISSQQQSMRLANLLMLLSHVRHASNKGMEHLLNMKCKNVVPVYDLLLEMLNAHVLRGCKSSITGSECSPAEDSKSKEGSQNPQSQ

In test [1], `CCSC(SCC)c1ccc(OCCCn2c(-c3ccc(O)cc3)c(C)c3cc(O)ccc32)cc1` registered a relative binding affinity (RBA) of 0.084.
Same read-out and setting: next, `CCCCOc1ccc(Cn2c(-c3ccc(O)cc3)c(C)c3cc(O)ccc32)cc1`: 1.2.
Regarding `COCCCCCCn1c(-c2ccc(O)cc2)c(C)c2cc(O)ccc21`, the results for the relative binding affinity (RBA) in test [2] and in test [1] were 11 and 2, respectively.
In the case of `Cc1ccc(C(=O)NCCCCn2c(-c3ccc(O)cc3)c(C)c3cc(O)ccc32)cc1`, in test [1], the relative binding affinity (RBA) was determined as 0.048.
Consider `COc1ccc(Cn2c(-c3ccc(O)cc3)c(C)c3cc(O)ccc32)cc1`, for which the relative binding affinity (RBA) worked out at 11 in test [2] and 6.5 in test [1].
Regarding `Cc1c(-c2ccc(O)cc2)n(Cc2ccc(O)cc2)c2ccc(O)cc12`, the relative binding affinity (RBA) came out at 10 in test [2] and 1 in test [1].
In the case of `CCCCOCCCCCCn1c(-c2ccc(O)cc2)c(C)c2cc(O)ccc21`, the relative binding affinity (RBA) in test [1] was 3.
Consider `Cc1c(-c2ccc(O)cc2)n(CCCCCCO)c2ccc(O)cc12`, for which the figures for the relative binding affinity (RBA) in test [2] and in test [1] were 13 and 1.4, respectively.
Consider `CC(=O)NCCNCc1ccc(OCCCn2c(-c3ccc(O)cc3)c(C)c3cc(O)ccc32)cc1`, for which the relative binding affinity (RBA) turned out to be 2.17 in test [2] and 0.24 in test [1].
